Measured values: ChEMBL document CHEMBL4673245, “Discovery of AZD9833, a Potent and Orally Bioavailable Selective Estrogen Receptor Degrader and Antagonist” (J Med Chem, 2020)
≈ marks a conversion by molar mass, not a printed value.

Assays:
[1] = Stability of compound at 60 degC and 75% relative humidity assessed parent compound remaining measured 1 week using crystalline form of sample by chromatographic method; assay type: physicochemical; conditions: solid sample, time 1 weeks, read-out: Stabilty
[2] = Stability of compound at 60 degC and ambient dry condition assessed parent compound remaining measured 2 weeks using amorphous form of sample by chromatographic method; assay type: physicochemical; conditions: solid sample, read-out: Stabilty
[3] = Stability of compound at 60 degC and 75% relative humidity assessed parent compound remaining measured 1 week using amorphous form of sample by chromatographic method; assay type: physicochemical; conditions: solid sample, time 1 weeks, read-out: Stabilty
[4] = Stability of compound at 40 degC and 75% relative humidity assessed parent compound remaining measured after 3 months using amorphous form of sample by chromatographic method; assay type: physicochemical; conditions: solid sample, read-out: Stabilty
Cytochrome P450 2C19 = Cytochrome P450 2C19 (Homo sapiens, UniProt P33261); assay: Inhibition of CYP2C19 in human liver microsomes; assay type: ADME
Chain of Cytochrome P450 2C19 (P33261 whole entry, canonical isoform): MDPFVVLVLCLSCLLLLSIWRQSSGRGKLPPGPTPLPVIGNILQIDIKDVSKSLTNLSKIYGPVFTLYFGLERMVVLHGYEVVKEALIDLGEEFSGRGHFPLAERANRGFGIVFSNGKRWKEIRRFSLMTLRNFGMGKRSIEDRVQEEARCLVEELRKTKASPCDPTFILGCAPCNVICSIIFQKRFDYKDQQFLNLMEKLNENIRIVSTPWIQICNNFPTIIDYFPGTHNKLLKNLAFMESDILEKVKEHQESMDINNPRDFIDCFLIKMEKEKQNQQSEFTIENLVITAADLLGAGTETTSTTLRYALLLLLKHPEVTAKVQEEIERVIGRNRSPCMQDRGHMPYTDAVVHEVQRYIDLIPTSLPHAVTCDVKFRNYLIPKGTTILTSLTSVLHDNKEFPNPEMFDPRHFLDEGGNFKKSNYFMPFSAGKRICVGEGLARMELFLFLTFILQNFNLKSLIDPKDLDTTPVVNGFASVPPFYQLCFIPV
Procedure, shortened: (§1)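 High-throughput human liver microsome panel of five CYP isoforms; inhibition reported as IC50.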

Cytochrome P450 1A2 = target: T1, Cytochrome P450 1A2 (Homo sapiens, UniProt P05177); assay: Inhibition of CYP1A2 in human liver microsomes; assay type: ADME; procedure, shortened: as §1
T1 sequence (P05177 whole entry): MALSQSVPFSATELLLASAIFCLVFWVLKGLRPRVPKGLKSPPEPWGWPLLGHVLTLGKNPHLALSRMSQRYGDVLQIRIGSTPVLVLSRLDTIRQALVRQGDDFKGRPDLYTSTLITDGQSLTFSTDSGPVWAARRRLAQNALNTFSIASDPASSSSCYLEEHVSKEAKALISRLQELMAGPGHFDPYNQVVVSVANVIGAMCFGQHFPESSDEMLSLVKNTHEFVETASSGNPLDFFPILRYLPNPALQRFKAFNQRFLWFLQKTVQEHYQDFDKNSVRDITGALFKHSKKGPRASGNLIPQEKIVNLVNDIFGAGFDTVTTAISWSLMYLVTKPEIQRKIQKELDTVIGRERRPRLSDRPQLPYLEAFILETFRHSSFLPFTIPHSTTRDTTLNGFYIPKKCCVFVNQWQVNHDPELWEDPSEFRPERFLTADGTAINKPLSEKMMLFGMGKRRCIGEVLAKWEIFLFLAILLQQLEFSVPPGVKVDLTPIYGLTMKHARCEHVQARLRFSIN

[5] = In vivo antagonist activity at ERalpha in human MCF7 cells xenografted CB17 SCID mouse assessed as decrease in PR expression level at 50 mg/kg, po administered daily via oral gavage for 21 days measured 24 hrs post last dose by Western blot analysis relative to control; assay type: functional; design: scale not given: the % may be the effect or the level left; conditions: time 21 day
[6] = In vivo antagonist activity at ERalpha in human MCF7 cells xenografted CB17 SCID mouse assessed as decrease in PR expression level at 10 mg/kg, po administered daily via oral gavage for 21 days measured 24 hrs post last dose by Western blot analysis relative to control; assay type: functional; design: scale not given: the % may be the effect or the level left; conditions: time 21 day
[7] = Antitumor activity against human […] cells xenografted in CB17 SCID mouse assessed as tumor growth inhibition at 50 mg/kg, po administered daily via oral gavage for 21 days relative to control; assay type: functional, MCF7; design: scale not given: the % may be the effect or the level left; conditions: time 21 day
[8] = Antitumor activity against human […] cells xenografted in CB17 SCID mouse assessed as tumor regression at 10 mg/kg, po administered daily via oral gavage for 21 days relative to control; assay type: functional, MCF7; conditions: time 21 day
MCF7 = assay: Antitumor activity against human […] cells xenografted in CB17 SCID mouse assessed as decrease in tumor volume administered daily via oral gavage for 21 days; assay type: functional, cell-based; conditions: dose 0.5-50 mg/kg, time 21.0 day
[9] = Clearance in rat at 0.5 mg/kg, iv or 1 mg/kg, po relative to liver blood flow; assay type: ADME, organism-based; conditions: in vivo
Procedure, shortened: (§2)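 Rat PK: single IV dose 0.5 mg/kg and oral dose 1 mg/kg, formulated in 5% DMSO:95% hydroxypropyl-β-cyclodextrin (30% w/v), dosed at 1 mL/kg IV and 4 mL/kg PO.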

[10] = Fraction absorbed in mouse at 2 mg/kg, iv or 5 mg/kg, po; assay type: ADME, organism-based; conditions: in vivo, read-out: Fabs
[11] = Clearance in mouse at 2 mg/kg, iv or 5 mg/kg, po relative to liver blood flow; assay type: ADME, organism-based; conditions: in vivo
[12] = Oral bioavailability in mouse at 5 mg/kg; assay type: ADME, organism-based; conditions: in vivo
[13] = Clearance in mouse at 2 mg/kg, iv or 5 mg/kg, po; assay type: ADME, organism-based; conditions: in vivo
[14] = Solubility of compound in phosphate buffer at pH 7.4 using crystalline form of sample; assay type: physicochemical
[15] = Solubility of compound in stimulated gastric fluid using crystalline form of sample; assay type: physicochemical; conditions: simulated gastric fluid
[16] = Solubility of compound in FASSIF at pH 6.5 using crystalline form of sample; assay type: physicochemical
[17] = Chemical stability of compound assessed as drug degradation in buffer at pH 10 stored at 22 to 60 degreeC measured after 5 days; assay type: physicochemical; conditions: pH 10, 120 h, time 5 day
[18] = Chemical stability of compound assessed as drug degradation in buffer at pH 1 stored at 22 to 60 degreeC measured after 5 days; assay type: physicochemical; conditions: pH 1, 120 h, time 5 day
[19] = Chemical stability of compound assessed as drug degradation in deuterated buffer at pH 4 measured for 8 days; assay type: physicochemical; conditions: pH 4, 192 h, time 8 day
[20] = Dissociation constant, dibasic pKa of compound in 0.1 M potassium chloride in presence of piperidine by UV-vis spectroscopy; assay type: physicochemical
[21] = Half-life in rat at 0.5 mg/kg, iv or 1 mg/kg, po; assay type: ADME, organism-based; conditions: in vivo; procedure, shortened: as §2
[22] = Volume of distribution at steady state in rat at 0.5 mg/kg, iv or 1 mg/kg, po; assay type: ADME, organism-based; conditions: in vivo, read-out: Vdss
Procedure, shortened: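 Rat dosed IV at 0.5 mg/kg and PO at 1 mg/kg, both formulated in 5% DMSO:95% hydroxypropyl-β-cyclodextrin (30% w/v), at 1 mL/kg IV and 4 mL/kg PO. Vdss (L/kg) derived from the pharmacokinetic profile after dosing.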

Cytochrome P450 3A4 = Cytochrome P450 3A4 (Homo sapiens, UniProt P08684); assay: Inhibition of CYP3A4 in human liver microsomes; assay type: ADME; procedure, shortened: as §1
Chain of Cytochrome P450 3A4 (P08684 whole entry): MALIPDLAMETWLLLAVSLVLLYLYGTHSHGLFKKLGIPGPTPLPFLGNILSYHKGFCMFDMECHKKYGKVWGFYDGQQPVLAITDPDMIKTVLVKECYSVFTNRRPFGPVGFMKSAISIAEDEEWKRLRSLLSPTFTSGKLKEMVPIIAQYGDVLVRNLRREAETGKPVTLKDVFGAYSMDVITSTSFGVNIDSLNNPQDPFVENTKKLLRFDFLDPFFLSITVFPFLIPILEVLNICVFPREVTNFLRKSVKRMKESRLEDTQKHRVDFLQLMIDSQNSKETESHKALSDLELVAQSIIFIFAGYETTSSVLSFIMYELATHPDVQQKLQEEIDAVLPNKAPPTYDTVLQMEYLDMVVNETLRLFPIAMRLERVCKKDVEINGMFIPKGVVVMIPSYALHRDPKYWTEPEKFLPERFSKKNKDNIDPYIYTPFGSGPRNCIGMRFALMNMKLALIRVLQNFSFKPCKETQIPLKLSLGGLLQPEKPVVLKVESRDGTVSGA

Cytochrome P450 2D6 = Cytochrome P450 2D6 (Homo sapiens, UniProt P10635); assay: Inhibition of CYP2D6 in human liver microsomes; assay type: ADME; procedure, shortened: as §1
Chain of Cytochrome P450 2D6 (P10635 whole entry): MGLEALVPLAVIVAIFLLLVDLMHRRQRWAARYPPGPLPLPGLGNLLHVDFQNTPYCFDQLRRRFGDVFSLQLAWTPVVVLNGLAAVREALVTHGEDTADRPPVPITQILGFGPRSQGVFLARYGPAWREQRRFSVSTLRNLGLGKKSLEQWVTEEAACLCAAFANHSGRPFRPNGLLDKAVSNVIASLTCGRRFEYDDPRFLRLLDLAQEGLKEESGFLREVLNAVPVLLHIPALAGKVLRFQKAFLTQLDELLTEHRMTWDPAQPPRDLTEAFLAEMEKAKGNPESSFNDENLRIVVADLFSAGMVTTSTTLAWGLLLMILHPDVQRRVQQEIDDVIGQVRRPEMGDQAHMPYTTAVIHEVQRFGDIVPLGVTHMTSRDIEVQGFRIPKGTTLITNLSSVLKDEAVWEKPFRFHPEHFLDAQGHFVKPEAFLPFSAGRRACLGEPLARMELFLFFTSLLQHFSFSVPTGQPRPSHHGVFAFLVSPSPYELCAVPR

[23] = Fraction unbound in dog plasma; assay type: ADME, cell-free, Canis lupus familiaris
[24] = Fraction unbound in rat plasma; assay type: ADME, cell-free
[25] = Intrinsic clearance in rat hepatocytes assessed per million cells; assay type: ADME, cell-based, Hepatocyte; conditions: read-out: CLH
Procedure, shortened: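 Hepatocyte intrinsic clearance measured from DMSO stock in isolated hepatocytes diluted to 1x10⁶ cells/mL; rate expressed as µl/min/10⁶ cells.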

[26] = Fraction unbound in human plasma by equilibrium dialysis method; assay type: ADME, cell-free
Procedure, shortened: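 Fraction unbound measured from DMSO stock by equilibrium dialysis in 10% human plasma.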

For `C[C@@H]1Cc2c(ccc3[nH]ncc23)[C@@H](c2ccc(NC3CN(CCCF)C3)cn2)N1CC(F)(F)F` [CAMIZESTRANT], the remaining at 168 h [1] was 99.5%, the remaining at 336 h [2] was 98.4% and the remaining at 168 h [3] was 82.4%. The remaining at 2190 h [4] was 90.5%, the IC50 (Cytochrome P450 2C19) was greater than 30 µM and the IC50 (Cytochrome P450 1A2) was greater than 30 µM. The Activity [5] was 6.3%, the Activity [6] was 8.9% and the Activity [7] was 53%. The Activity [8] was 15%, the Activity (MCF7) was “Dose-dependent effect” and the CL [9] was 106%. For the same compound, the Fa [10] was 50%, the CL [11] was 66% and the bioavailability [12] was 16%. It also gave a clearance [13] of 59 mL/min/kg, a solubility thermodynamic [14] of 400 µg/mL (≈ 0.839 mM) and a solubility thermodynamic [15] greater than 10000 µg/mL. For the same compound, the solubility thermodynamic [16] was 1500 µg/mL (≈ 3.15 mM), the Stabilty [17] was “Unstable” and the Stabilty [18] was “Unstable”. For the same compound, the Stabilty [19] was “Stable”, the pKa [20] was 4.8 and the half-life [21] was 3 h. The Vd [22] was 13 L/kg, the IC50 (Cytochrome P450 3A4) was 2.2 µM and the IC50 (Cytochrome P450 2D6) was 4.3 µM. The fraction unbound [23] was 0.15, the fraction unbound [24] was 0.26 and the hepatocyte CLint [25] was 23 µL/min/1e6 cells. The fraction unbound [26] was 0.23.
